Experimental data as given in ChEMBL document CHEMBL2346503, “Synthesis and evaluation of novel (18)F-labeled spirocyclic piperidine derivatives as σ1 receptor ligands for positron emission tomography imaging” (J Med Chem, 2013).

Key:
Nucleic Acid [1] = assay: Ratio of drug uptake in Sprague-Dawley rat temporal cortex auditory area to cerebellum at 12.2 MBq, iv after 60 mins by autoradiography; type: ADME, organism-based; settings: in vivo, 1 h
Hypothalamus [2] = assay: Biodistribution in Sprague-Dawley rat hypothalamus at 23 MBq, iv after 60 mins by microPET imaging/CT study in presence of haloperidol; type: ADME, organism-based; settings: in vivo, 1 h
How it was run: (§1)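 Sprague-Dawley rats under isoflurane (1.5–2.5%) in oxygen received 23 MBq radiotracer (0.2 mL saline) via tail vein. Blocking animals were pre-injected with haloperidol (0.2 mL, 1 mg/kg) 5 min before the tracer. MicroPET emission was acquired for 30 min starting 60 min post-injection, followed by a 5 min CT scan; images were summed over 60–90 min.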

Nucleic Acid [3] = assay: Ratio of drug uptake in Sprague-Dawley rat thalamus to cerebellum at 12.2 MBq, iv after 60 mins by autoradiography; type: ADME, organism-based; settings: in vivo, 1 h
Midbrain = assay: Biodistribution in Sprague-Dawley rat midbrain at 23 MBq, iv after 60 mins by microPET imaging/CT study; type: ADME, organism-based; settings: in vivo, 1 h; how it was run: as §1
Heart = assay: Biodistribution in ICR mouse heart assessed as reduction in radiotracer uptake at 370 kBq, iv after 60 minutes by gamma-counting analysis in presence of SA4503 relative to control; type: ADME, organism-based; parameters: scale not given: the % may be the effect or the level left; settings: in vivo, 1 h
How it was run: (§2)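 Male ICR mice got saline or SA4503 (0.1 mL; 2, 5, 10 or 2.2 μmol/kg) via tail vein 5 min before 370 kBq tracer (0.1 mL) iv. They were decapitated at 60 min and tissues γ-counted. Percent change was taken against saline controls, with two-tailed Student's t test, p ≤ 0.05.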

Rattus norvegicus [4] = assay: Biodistribution in Sprague-Dawley rat internal capsule at 23 MBq, iv after 60 mins by microPET imaging/CT study; type: ADME, organism-based; settings: in vivo, 1 h; how it was run: as §1
Spleen = assay: Biodistribution in ICR mouse spleen assessed as reduction in radiotracer uptake at 370 kBq, iv after 60 minutes by gamma-counting analysis in presence of SA4503 relative to control; type: ADME, organism-based; parameters: scale not given: the % may be the effect or the level left; settings: in vivo, 1 h
How it was run: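 Male ICR mice were given saline or SA4503 (0.1 mL; 2, 5 or 10 μmol/kg) via tail vein 5 min before [18F]radiotracer (370 kBq, 0.1 mL, iv). Killed at 60 min. Organs were gamma-counted as % ID/g and reduction was computed versus saline controls. Two-tailed independent Student's t test, p ≤ 0.05.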

Cortex [5] = assay: Drug uptake in Sprague-Dawley rat temporal cortex auditory area at 12.2 MBq, iv after 60 mins by autoradiography; type: ADME, organism-based; settings: in vivo, 1 h
How it was run: (§3)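 [¹⁸F]-labelled tracer (0.2 mL, 12.2 MBq) given intravenously to conscious Sprague-Dawley rats (n = 3). Each rat was killed by cervical dislocation 60 min after injection. The brain was removed and frozen in liquid nitrogen, and 20 μm coronal sections were cut on a cryostat for ex vivo autoradiography of regional radioactivity.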

Cortex [6] = assay: Biodistribution in Sprague-Dawley rat cortex at 23 MBq, iv after 60 mins by microPET imaging/CT study; type: ADME, organism-based; settings: in vivo, 1 h; how it was run: as §1
Hypothalamus [7] = assay: Biodistribution in Sprague-Dawley rat hypothalamus at 23 MBq, iv after 60 mins by microPET imaging/CT study; type: ADME, organism-based; settings: in vivo, 1 h; how it was run: as §1
Nucleic Acid [8] = assay: Ratio of drug uptake in Sprague-Dawley rat hippocampus to cerebellum at 12.2 MBq, iv after 60 mins by autoradiography; type: ADME, organism-based; settings: in vivo, 1 h
Rattus norvegicus [9] = assay: Biodistribution in Sprague-Dawley rat olfactory bulb at 23 MBq, iv after 60 mins by microPET imaging/CT study; type: ADME, organism-based; settings: in vivo, 1 h; how it was run: as §1
[10] = Chemical stability of the compound at room temperature up to 4 hrs; type: physicochemical
How it was run: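 Radiotracer (3.7 MBq in 100 μL water) was added to 1 mL of 80% ethanol or 0.9% NaCl and held at room temperature for 4 h. Radiochemical purity was checked by HPLC at 1, 2 and 4 h.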

Brain [11] = assay: Biodistribution in ICR mouse brain assessed as reduction in radiotracer uptake at 370 kBq, iv after 60 minutes by gamma-counting analysis in presence of SA4503 relative to control; type: ADME, organism-based; parameters: scale not given: the % may be the effect or the level left; settings: in vivo, 1 h; how it was run: as §2
Thalamus [12] = assay: Drug uptake in Sprague-Dawley rat thalamus at 12.2 MBq, iv after 60 mins by autoradiography; type: ADME, organism-based; settings: in vivo, 1 h; how it was run: as §3
Hypothalamus [13] = assay: Drug uptake in Sprague-Dawley rat hypothalamus at 12.2 MBq, iv after 60 mins by autoradiography; type: ADME, organism-based; settings: in vivo, 1 h; how it was run: as §3
Blood = assay: Biodistribution in ICR mouse blood assessed as radiotracer accumulation at 370 kBq, iv after 60 minutes by gamma-counting analysis in presence of SA4503; type: ADME, organism-based; settings: in vivo, 1 h; how it was run: as §2
Rattus norvegicus [14] = assay: Biodistribution in Sprague-Dawley rat internal capsule at 23 MBq, iv after 60 mins by microPET imaging/CT study in presence of haloperidol; type: ADME, organism-based; settings: in vivo, 1 h; how it was run: as §1
Brain [15] = assay: Biodistribution in ICR mouse brain assessed as reduction in radiotracer uptake at 370 kBq, iv after 60 minutes by gamma-counting analysis in presence of haloperidol; type: ADME, organism-based; settings: in vivo, 1 h
How it was run: (§4)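 Male ICR mice got saline or a blocker (haloperidol, (S)-(−)-raclopride, fluvoxamine or tamoxifen; 0.1 mL, 2.2 μmol/kg) via tail vein 5 min before 370 kBq tracer iv. Brain was γ-counted at 60 min and compared with saline controls by two-tailed Student's t test, p ≤ 0.05.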

Brain [16] = assay: Biodistribution in ICR mouse brain assessed as reduction in radiotracer uptake at 370 kBq, iv after 60 minutes by gamma-counting analysis in presence of tamoxifen; type: ADME, organism-based; settings: in vivo, 1 h; how it was run: as §4
Nucleic Acid [17] = assay: Ratio of drug uptake in Sprague-Dawley rat interior coliculus to cerebellum at 12.2 MBq, iv after 60 mins by autoradiography; type: ADME, organism-based; settings: in vivo, 1 h
Liver = assay: Metabolic stability in ICR mouse liver assessed as retention time at 18.5 MBq, iv by HPLC analysis; type: ADME, organism-based; settings: in vivo
How it was run: (§5)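 Male ICR mice given radiotracer iv (18.5 MBq, 0.2 mL), killed at 30 min. Brain and liver were homogenized in ice-cold PBS (0.01 M, pH 7.4) and extracted with ice-cold MeCN. Supernatants were filtered, concentrated and analysed by radio-HPLC on a C18 column, acetonitrile/water with 0.1% TFA (45:55), 1 mL/min.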

Thalamus [18] = assay: Biodistribution in Sprague-Dawley rat thalamus at 23 MBq, iv after 60 mins by microPET imaging/CT study in presence of haloperidol; type: ADME, organism-based; settings: in vivo, 1 h; how it was run: as §1
Cerebellum = assay: Biodistribution in Sprague-Dawley rat cerebellum at 23 MBq, iv after 60 mins by microPET imaging/CT study; type: ADME, organism-based; settings: in vivo, 1 h; how it was run: as §1
Brain [19] = assay: Biodistribution in ICR mouse brain assessed as reduction in radiotracer uptake at 370 kBq, iv after 60 minutes by gamma-counting analysis in presence of fluvoxamine; type: ADME, organism-based; settings: in vivo, 1 h; how it was run: as §4
Hippocampus = assay: Drug uptake in Sprague-Dawley rat hippocampus at 12.2 MBq, iv after 60 mins by autoradiography; type: ADME, organism-based; settings: in vivo, 1 h; how it was run: as §3
Brain [20] = assay: Metabolic stability in ICR mouse brain at 18.5 MBq, iv after 30 mins by HPLC analysis; type: ADME, organism-based; settings: in vivo, 0.5 h; how it was run: as §5
Kidney = assay: Biodistribution in ICR mouse kidney assessed as reduction in radiotracer uptake at 370 kBq, iv after 60 minutes by gamma-counting analysis in presence of SA4503 relative to control; type: ADME, organism-based; parameters: scale not given: the % may be the effect or the level left; settings: in vivo, 1 h; how it was run: as §2
Cortex [21] = assay: Drug uptake in Sprague-Dawley rat visual cortex at 12.2 MBq, iv after 60 mins by autoradiography; type: ADME, organism-based; settings: in vivo, 1 h; how it was run: as §3
Cortex [22] = assay: Drug uptake in Sprague-Dawley rat cortex at 12.2 MBq, iv after 60 mins by autoradiography; type: ADME, organism-based; settings: in vivo, 1 h; how it was run: as §3
[23] = Drug uptake in Sprague-Dawley rat paramedian lobule at 12.2 MBq, iv after 60 mins by autoradiography; type: ADME, organism-based; settings: in vivo, 1 h; how it was run: as §3

[18F]CCOc1ccc(CN2CCC3(CC2)OCc2ccccc23)cc1
Ratio (Nucleic Acid [1]): 1.9 | Drug uptake (Hypothalamus [2]): Active | Ratio (Nucleic Acid [3]): 1.38 | Drug uptake (Midbrain): Active | Activity (Heart): 60% | Drug uptake (Rattus norvegicus [4]): Active | Activity (Spleen): 29% | Drug uptake (Cortex [5]): Active | Drug uptake (Cortex [6]): Active | Drug uptake (Hypothalamus [7]): Active | Ratio (Nucleic Acid [8]): 1.22 | Drug uptake (Rattus norvegicus [9]): Active | Stability [10]: Stable | Activity (Brain [11]): 46% | Drug uptake (Thalamus [12]): Active | Drug uptake (Hypothalamus [13]): Active | Drug uptake (Blood): Active | Drug uptake (Rattus norvegicus [14]): Active | Drug uptake (Brain [15]): Active | Drug uptake (Brain [16]): Active | Ratio (Nucleic Acid [17]): 1.3 | Retention_time (Liver): 7.72 min | Drug uptake (Thalamus [18]): Active | Drug uptake (Cerebellum): Active | Drug uptake (Brain [19]): Active | Drug uptake (Hippocampus): Active | Stability (Brain [20]): Stable | Activity (Kidney): 57% | Drug uptake (Cortex [21]): Active | Drug uptake (Cortex [22]): Active | Drug uptake [23]: Active
